G6PDH counter – inhibits Leuconostoc G6PDH, flagging false hits in G6PDH-based assays; Purified L. mesenteroides G6PDH, diaphorase/resazurin coupled fluorescence, 45 min; inhibition, % at 5 µM; 200,000 tested, 0.12% active; in the data active means inhibition above about 50%
Diaph inh CS – diaphorase inhibition or chemical oxidation counter-screen. inhibition, % at 20 µM. diaphorase resazurin-to-resorufin fluorescence, NADH, 16 min; bacterial (C. kluyveri) enzyme, not human. 190,000 tested, 0.69% active;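 active means primary screen inhibition at 20 µM above a set limit, cut at about 50% in these data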;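 further: plate controls were DMSO with full reaction for no effect and wells lacking NADH for full effect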
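Test system: diaphorase enzyme from Clostridium kluyveri; amount: diaphorase at 0.14 U/mL in enzyme working solution; detection: fluorescence of resorufin formed from resazurin, Ex 544/Em 590 nm; times: reaction incubation of 16 min at room temperature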
PfGluPho inh – PfG6PD (Plasmodium falciparum) enzyme inhibition; PfGluPho enzyme, NADPH resazurin-diaphorase fluorescence; 350,000 tested, 0.78% active; AID 504690; inhibition, % at 20 µM;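 active means inhibition reaching at least a set limit at 20 µM in the primary screen, cut at about 59% in these data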;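 further: 0% = DMSO wells with substrate and 100% = DMSO wells lacking glucose-6-phosphate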
HKDC1 inhibitor – inhibitors of human hexokinase HKDC1; Q2TB90; recombinant HKDC1, G6PDH/diaphorase resazurin coupled fluorescence; inhibition, % at 20 µM; 340,000 tested, 0.16% active;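 active means inhibition above about 35% when tested at 20 µM, limit read from the data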;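 further: plate controls were DMSO wells with enzyme for no effect and DMSO wells lacking enzyme for full effect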
Target sequence (Q2TB90 whole entry, looked up): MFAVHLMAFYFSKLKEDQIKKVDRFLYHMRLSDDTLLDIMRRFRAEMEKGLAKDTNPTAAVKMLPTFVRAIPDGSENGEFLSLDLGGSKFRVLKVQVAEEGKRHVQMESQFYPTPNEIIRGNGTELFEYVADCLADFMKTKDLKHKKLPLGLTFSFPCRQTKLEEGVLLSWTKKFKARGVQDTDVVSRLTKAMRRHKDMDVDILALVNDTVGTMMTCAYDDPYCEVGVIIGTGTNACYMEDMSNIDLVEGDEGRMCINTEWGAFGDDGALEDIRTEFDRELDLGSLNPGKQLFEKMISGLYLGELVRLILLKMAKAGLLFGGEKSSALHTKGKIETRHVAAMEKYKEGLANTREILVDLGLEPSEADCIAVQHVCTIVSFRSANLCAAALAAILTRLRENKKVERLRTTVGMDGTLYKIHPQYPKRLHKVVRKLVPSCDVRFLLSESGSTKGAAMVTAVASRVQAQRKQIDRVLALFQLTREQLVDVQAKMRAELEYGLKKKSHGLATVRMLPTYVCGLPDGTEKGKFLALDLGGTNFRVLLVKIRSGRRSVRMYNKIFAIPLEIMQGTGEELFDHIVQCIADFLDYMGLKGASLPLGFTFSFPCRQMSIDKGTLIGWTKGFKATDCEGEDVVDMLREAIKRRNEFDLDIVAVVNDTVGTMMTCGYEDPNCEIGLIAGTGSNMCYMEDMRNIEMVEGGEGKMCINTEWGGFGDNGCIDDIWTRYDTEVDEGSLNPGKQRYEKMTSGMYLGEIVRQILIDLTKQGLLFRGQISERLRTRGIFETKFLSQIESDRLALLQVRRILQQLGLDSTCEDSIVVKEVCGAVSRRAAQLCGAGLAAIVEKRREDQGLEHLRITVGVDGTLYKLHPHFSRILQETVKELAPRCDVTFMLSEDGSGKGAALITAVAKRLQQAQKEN
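Assay system – recombinant HKDC1 (HK5) hexokinase enzyme, produced in-house · Input – HKDC1 at 5 µg/mL · Reagent – glucose plus 1 mM ATP as hexokinase substrates · Timing – 90 min reaction incubation at room temperature, dark · Measured by – G6PDH/diaphorase-coupled fluorescence, 1 mM NADP, 100 µM resazurin, 525/613 nm · Benchmarks – DMSO-enzyme wells negative, buffer-substituted wells positive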
PfGluPho conf – PfG6PD inhibition, single-dose confirmed; shares compounds with PfGluPho inh; recombinant PfGluPho, NADPH-diaphorase-resazurin fluorescence; inhibition, % at 20 µM; 2,400 tested, 34% active; AID 504753;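 active means inhibition of at least 50% at 20 µM in any single replicate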;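 further: 0% = DMSO with substrate and 100% = DMSO lacking glucose-6-phosphate substrate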
Diaphorase 10uM – diaphorase inhibition or oxidation at 10 uM NADPH; shares compounds with PfGluPho inh; diaphorase-coupled resazurin reduction, fluorescence, NADPH 10 uM; inhibition, % at 20 µM; 820 tested, 39% active;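 active means average inhibition reaching 50% or more with the compound at 20 µM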;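 further: resorufin red fluorescence formed as diaphorase reduces resazurin using NADPH; 0% = DMSO with enzyme and 100% = DMSO without enzyme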
Diaph ctr 30uM – diaphorase inhibition or oxidation at 30 uM NADPH; shares compounds with PfGluPho inh; inhibition, % at 20 µM; 820 tested, 29% active; AID 504863; Diaphorase/resazurin coupled assay, resorufin fluorescence;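 active means inhibition averaging 50% or more, tested at 20 µM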;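 further: 0% = DMSO with enzyme and 100% = DMSO wells lacking diaphorase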
Active calls of the source: *; nt = no result shown. The list is not random: actives were taken first. Their share in the collection is about 1.2%.

SMILES | G6PDH counter | Diaph inh CS | PfGluPho inh | HKDC1 inhibitor | PfGluPho conf | others
C=CCc1c(C)[nH]c(=S)c(C#N)c1C | 8 | 38 | 73* | 1 | 56* | Diaphorase 10uM=-13;Diaph ctr 30uM=-21
COc1cccc(C(=O)Nc2sc3c(c2C(=O)O)CCCC3)c1 | nt | nt | 88* | 7 | 41
COc1c(O)cc2oc(-c3ccc(O)cc3)cc(=O)c2c1O | nt | nt | 7 | 4 | nt
COc1cccc(C2(c3cccc(OC)c3)CC2C(=O)Nc2ccccc2Cl)c1 (centres undefined) | -17 | 20 | 88* | -2 | 37
CC(C)c1ccccc1OCCNC(=S)NC(=O)c1cccnc1 | -1 | 20 | 67* | 1 | 21
COc1ccccc1/C=N/NC(=O)CNC(=O)c1ccccc1 | nt | nt | -9 | -9 | nt
CC(C)(C)c1csc(NC(=O)CSc2nc3ccccc3c(=O)[nH]2)n1 | 5 | -8 | -20 | -4 | nt
Cc1ccc(NC(=O)Cn2sc3nc(C)cc(C)c3c2=O)c(Cl)c1 | nt | nt | 100* | 3 | 76* | Diaphorase 10uM=-34;Diaph ctr 30uM=-18
Cc1cc(N)c2cc(NC(=O)/C=C/c3ccccc3Cl)ccc2n1 | nt | nt | 60* | 14 | 1
COc1cc(Cc2ccc(N)c(OC)c2)ccc1N | -2 | 10 | 14 | 1 | nt
COc1ccc(N2CSC3=C(C#N)C(c4cccc(OC)c4OC)CC(=O)N3C2)cc1 (centres undefined) | 33 | 45 | 89* | 15 | 37
CCOC(=O)c1c(N)sn(-c2ccccc2C)c1=S | 9 | 19 | 73* | -18 | 36
N#Cc1ccc(Oc2cccc3cccnc23)c([N+](=O)[O-])c1 | nt | nt | 102* | 7 | 70* | Diaphorase 10uM=64*;Diaph ctr 30uM=43
Clc1ss/c(=N\c2ccccn2)c1Cl | -12 | 2 | 64* | -7 | -6
CN=CC1=C(O)c2ccccc2C1=O | 5 | 14 | 1 | -8 | nt
O=[N+]([O-])c1cccc(SSc2cccc([N+](=O)[O-])c2)c1 | nt | nt | 115* | 1 | 52* | Diaphorase 10uM=-8;Diaph ctr 30uM=-6
COc1ccc2c(C)cc(Sc3nnnn3-c3ccccc3)nc2c1 | -8 | 14 | 60* | 2 | 6
O=c1cc(-c2ccccc2)[nH]n1-c1ccccc1 | nt | nt | -6 | 4 | nt
Cc1nc(SCC(=O)Nc2ccc3[nH]c(=O)[nH]c3c2)nc(C)c1C | nt | nt | 64* | 0 | 8
COc1ccc(/C=N/Nc2nnc(C)n2N)cc1OC | 6 | 7 | 61* | 5 | 7
CC(C)C1Cc2c(sc3ncnc(NN)c23)CO1 (centres undefined) | nt | nt | 12 | -4 | nt
Oc1c(N=Nc2ccccc2)sc2ccccc12 | nt | nt | 60* | -2 | 13
O=C1COc2ccc(C(=O)COC(=O)c3ccccc3F)cc2N1 | nt | nt | 1 | -2 | nt
CCCn1c(/C=C/c2ccccc2)nc2ccccc21 | 4 | 0 | 59* | -4 | 10
O=C(COC(=O)c1ccccc1F)Nc1ccc2c(c1)OCCO2 | nt | nt | -4 | 0 | nt
SMILES | G6PDH counter | Diaph inh CS | PfGluPho inh | HKDC1 inhibitor | PfGluPho conf | others
Cc1nnc(N/N=C/c2ccc(-c3ccccc3F)o2)n1N | 8 | 5 | 67* | 0 | 56* | Diaphorase 10uM=22;Diaph ctr 30uM=20
Cc1onc(-c2ccccc2)c1C(=O)N/N=C/c1cc(Br)c(Br)o1 | 1 | 10 | 64* | 3 | 28
O=C1C(CN2CCCC2)CCCC1CN1CCCC1 (centres undefined) | nt | nt | 23 | 1 | nt
COc1ccc2c3c(ccc2c1)C(=O)/C(=C/O)CC3 | nt | nt | 69* | 25 | 45
COC(=O)c1scc(C)c1S(=O)(=O)Nc1ccc(C)cc1 | nt | nt | 70* | 4 | 21
O=C(O)C1CCCC[C@H]1C(=O)Nc1ncc([N+](=O)[O-])s1 (some centres undefined) | nt | nt | -4 | -3 | nt
CCCC1(C2CCCC2)NC(=O)NC1=O (centres undefined) | nt | nt | 13 | -6 | nt
CCC(C)(C)NC(=O)C(c1ccc(OC)cc1)N(C(=O)CCC(=O)Nc1cc(C)on1)c1ccc(F)cc1 (centres undefined) | nt | nt | 9 | -1 | nt
O=C(Oc1ccc(Cl)c2cccnc12)c1cccc([N+](=O)[O-])c1 | 13 | 25 | 8 | -5 | nt
CNC[C@H]1OCc2ccccc2-c2ccccc2C(=O)N([C@H](C)CO)C[C@H]1C | nt | nt | -17 | nt | nt
Cc1ccc(N2CSC3=C(C#N)C(c4cccs4)CC(=O)N3C2)cc1 (centres undefined) | 22 | 46 | 70* | 15 | 32
CC1CCCC(C)N1C(=O)COC(=O)CSc1ccc([N+](=O)[O-])cc1 (centres undefined) | nt | nt | 64* | 7 | 1
O=c1c2c3nc4ccccc4nc3n(-c3ccc4c(c3)OCCO4)c2ncn1CC1CCCO1 (centres undefined) | 0 | 6 | nt | nt | nt
Cc1cn(C2CCCCC2)c(=O)[nH]c1=O | nt | nt | -10 | -4 | nt
CSCCC(NC(=O)c1ccco1)C(=O)Nc1ccc(C)cn1 (centres undefined) | nt | nt | 4 | 0 | nt
CC(C)c1nnc(NC(=O)c2ccc3ccccc3c2)s1 | nt | nt | 74* | -2 | 30
C[C@H](O)[C@@H]1CN2CCc3c([nH]c4ccc(-c5ccc6c(c5)OCO6)cc34)[C@@H]2C[C@@H]1N(C)C(=O)NC1CCCCC1 | nt | nt | -7 | nt | nt
CCOC(=O)c1c(C)[nH]c(C)c1C(=O)COC(=O)c1cc2ccccc2cc1O | -23 | 48 | 103* | 0 | 5
CC(C)(C)c1ccc(C(=O)Nc2ccc(F)cc2)s1 | nt | nt | 86* | 3 | 7
CCOC(=O)CSc1nc2c(sc(=S)n2-c2ccc(CC)cc2)c(=O)[nH]1 | nt | nt | -46 | 4 | nt
CCN1/C(=C/C(=O)c2ccco2)Sc2ccccc21 | 13 | -14 | 77* | 3 | 34
COCCNc1nnc(SCC(=O)c2ccc3c(c2)OCO3)s1 | 11 | -8 | 4 | -2 | nt
CC1(C2CCC3C4CCC5CC6(CCC5(C)C4C(=O)CC32C)OCCO6)OCCO1 (centres undefined) | nt | nt | -9 | -1 | nt
COCCNC(=O)c1cccc(OC2CCN(Cc3cccc(SC)c3)CC2)c1 | nt | nt | -2 | -3 | nt
COC(=O)c1ccc(Sc2ccc(C)cc2)c(N)c1 | -2 | 14 | 45 | -1 | nt
CC(NC(=O)C1CCN(S(=O)(=O)c2ccc(Br)s2)CC1)c1ccccc1 (centres undefined) | nt | nt | 17 | -5 | nt
CCOc1ccccc1/C=N/NC(=O)c1c(C)nc2ccc(Br)cn12 | nt | nt | 123* | -3 | 98* | Diaphorase 10uM=93*;Diaph ctr 30uM=97*
O=C(COC(=O)CCNS(=O)(=O)c1ccccc1)NC(=O)c1ccccc1 | nt | nt | 6 | -1 | nt
O=c1c(O)c(-c2cc(O)c(O)c(O)c2)oc2cc(O)cc(O)c12 | nt | nt | 67* | 3 | 47
Cc1cc(/C=c2\sc3nc4ccccc4n3c2=O)c(C)n1-c1ccc(C(=O)O)cc1 | -1 | 32 | 47 | 6 | nt
